Assay results reported in ChEMBL document CHEMBL3621107, “Ring fusion strategy for synthesis and lead optimization of sulfur-substituted anthra[1,2-c][1,2,5]thiadiazole-6,11-dione derivatives as promising scaffold of antitumor agents” (Eur J Med Chem, 2015).
The source made the active and inactive calls. No cut-off for these calls is given here.

Key:
HOP-62 = experiment: Cytotoxicity against human HOP62 cells after 48 hrs by SRB assay; format: functional; conditions: HOP-62, 48 h
Summary of the method: (§1)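 NCI-60 human tumour cell panel screen, second stage, run by the NCI Developmental Therapeutics Program. Compounds were tested at five concentrations (0.01, 0.1, 1, 10 and 100 μM). Percentage growth was plotted against log10 concentration for each cell line. GI50, TGI and LC50 were taken from these dose-response curves.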

KM12 = experiment: Cytotoxicity against human KM12 cells after 48 hrs by SRB assay; format: functional; conditions: KM12, 48 h; summary of the method: as §1
SNB-75 = experiment: Cytotoxicity against human SNB75 cells after 48 hrs by SRB assay; format: functional; conditions: SNB-75, 48 h
Summary of the method: (§2)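 NCI-60 five-dose study run by NCI DTP at 0.01, 0.1, 1, 10 and 100 µM. Percentage growth at each level was plotted against log10 concentration for each line, and GI50, TGI and LC50 were read from the dose-response curves.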

DU-145 [1] = experiment: Cytotoxicity against human DU145 cells after 48 hrs by SRB assay; format: functional; conditions: DU-145, 48 h; summary of the method: as §1
UACC-257 = experiment: Cytotoxicity against human UACC257 cells after 48 hrs by SRB assay; format: functional; conditions: UACC-257, 48 h; summary of the method: as §2
NCI-H226 = experiment: Cytotoxicity against human NCI-H226 cells after 48 hrs by SRB assay; format: functional; conditions: NCI-H226, 48 h
Summary of the method: (§3)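 Second-stage NCI-60 panel run by the NCI Developmental Therapeutics Program, covering nine tumour subpanels. Five concentrations were tested: 0.01, 0.1, 1, 10 and 100 μM. Percentage growth at each level was plotted against log10 drug concentration. GI50, TGI and LC50 were read from these dose-response curves. Subpanel MID values were divided into the full-panel MID to give selectivity ratios.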

A498 = experiment: Cytotoxicity against human A498 cells after 48 hrs by SRB assay; format: functional; conditions: A498, 48 h; summary of the method: as §1
OVCAR-8 = experiment: Cytotoxicity against human OVCAR8 cells after 48 hrs by SRB assay; format: functional; conditions: OVCAR-8, 48 h; for CC50: read-out: LC50 (the source's name); summary of the method: as §3
DU-145 [2] = experiment: Induction of apoptosis in human DU145 cells assessed as early apoptotic cells at 3 to 12 uM after 24 hrs by flow cytometry; format: functional, cell-based
DU-145 [3] = experiment: Induction of apoptosis in human DU145 cells assessed as decreased levels of cyclin D1 at 3 to 18 uM after 48 hrs by Western blotting; format: functional, cell-based
Summary of the method: (§4)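 DU-145 lysates were analysed by immunoblot for cyclin D1 and Bcl-2 after dosing across a concentration range. Cells were lysed on ice and cleared by centrifugation. Protein was quantified by Bradford, run on 12% SDS-PAGE and transferred to PVDF, with chemiluminescent detection. α-Tubulin served as loading control; n=3 independent experiments.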

[4] = Cytotoxicity against human WPMY-1cells assessed as survival rate after 72 hrs by MTT assay; format: cell-based; conditions: WPMY-1 cells, read-out: Survival
Summary of the method: (§5)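 About 2×10^3 cells/well preincubated 24 h at 37 °C, 5% CO2. Compound freshly dissolved in DMSO, diluted into complete medium and added at various concentrations (vehicle 0.1% DMSO) for 72 h. MTT added for 3 h at 37 °C, absorbance read at 570 nm, survival rate derived.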

[5] = Cytotoxicity against human RWPE1 cells assessed as survival rate after 72 hrs by MTT assay; format: cell-based, RWPE-1; conditions: RWPE1 cells, read-out: Survival; summary of the method: as §5
[6] = biological target: Mitogen-activated protein kinase; ERK1/ERK2 (Homo sapiens) (UniProt P27361+P28482); experiment: Inhibition of human ERK1/2 phosphorylation in human DU145 cells after 48 hrs by Western blotting; format: cell-based; conditions: DU-145
Sequence of Mitogen-activated protein kinase; ERK1/ERK2 (Homo sapiens) (P27361 whole entry, looked up): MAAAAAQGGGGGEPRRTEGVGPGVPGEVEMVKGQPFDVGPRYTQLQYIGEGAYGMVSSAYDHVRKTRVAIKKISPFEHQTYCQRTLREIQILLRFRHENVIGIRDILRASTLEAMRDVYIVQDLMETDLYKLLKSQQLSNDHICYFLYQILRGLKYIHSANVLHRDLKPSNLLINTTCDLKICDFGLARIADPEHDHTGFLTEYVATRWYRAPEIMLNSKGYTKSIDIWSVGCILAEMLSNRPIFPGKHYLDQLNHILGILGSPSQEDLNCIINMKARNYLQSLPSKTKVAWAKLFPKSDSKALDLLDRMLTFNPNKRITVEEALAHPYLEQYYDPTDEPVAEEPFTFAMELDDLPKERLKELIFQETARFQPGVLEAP
Sequence of Mitogen-activated protein kinase; ERK1/ERK2 (Homo sapiens) (P28482 whole entry, looked up): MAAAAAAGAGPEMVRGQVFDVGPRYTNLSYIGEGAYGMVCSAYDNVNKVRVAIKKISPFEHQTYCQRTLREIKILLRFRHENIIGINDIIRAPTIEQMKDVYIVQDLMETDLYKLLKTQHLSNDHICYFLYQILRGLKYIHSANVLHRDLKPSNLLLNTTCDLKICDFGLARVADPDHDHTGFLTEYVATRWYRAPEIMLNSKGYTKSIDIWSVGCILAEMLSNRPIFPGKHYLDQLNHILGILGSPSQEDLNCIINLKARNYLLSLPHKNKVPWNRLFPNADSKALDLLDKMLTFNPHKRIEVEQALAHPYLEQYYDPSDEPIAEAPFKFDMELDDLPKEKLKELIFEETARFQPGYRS
Summary of the method: (§6)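 DU-145 cells were treated at 3, 12 and 18 µM and phospho-ERK1/2 and phospho-p38 were assessed by Western blot. Lysis was on ice with centrifugation, then Bradford protein assay, 12% SDS-PAGE, PVDF transfer and chemiluminescent detection.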

DU-145 [7] = experiment: Induction of apoptosis in human DU145 cells assessed as decreased levels of Bcl-2 at 3 to 18 uM after 48 hrs by Western blotting; format: functional, cell-based; summary of the method: as §4
DU-145 [8] = experiment: Induction of apoptosis in human DU145 cells assessed as cleaved caspase 3 at 3 to 12 uM after 48 hrs by Western blotting; format: functional, cell-based
Summary of the method: (§7)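 DU-145 cells were exposed to various concentrations for 48 h. Cells were washed in PBS and lysed on ice for 30 min, then spun at 120000g for 15 min. Protein was measured by Bradford, run on 12% SDS-PAGE and blotted to PVDF. Blots were probed for cleaved PARP and cleaved caspase-3 with chemiluminescent detection and β-actin as loading control; n=3 independent experiments.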

DU-145 [9] = experiment: Induction of apoptosis in human DU145 cells assessed as cell rounding and shrinkage at 5 uM after 24 hrs by phase contrast microscopy analysis; format: functional, cell-based
Summary of the method: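 DU-145 cells were seeded at 5×10^5 per 10 cm dish and treated with various concentrations for 24 h. Unfixed cells were examined and photographed by phase-contrast microscopy for rounding and shrinkage.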

DU-145 [10] = experiment: Induction of apoptosis in human DU145 cells assessed as increase in cleaved PARP at 3 to 12 uM after 48 hrs by Western blotting; format: functional, cell-based; summary of the method: as §7
DU-145 [11] = experiment: Induction of apoptosis in human DU145 cells assessed as decrease in total PARP at 3 to 12 uM after 48 hrs by Western blotting; format: functional, cell-based
[12] = biological target: MAP kinase p38 (Homo sapiens) (UniProt O15264+Q15759+Q16539+P53778); experiment: Inhibition of human p38 phosphorylation in human DU145 cells after 48 hrs by Western blotting; format: cell-based; conditions: DU-145; summary of the method: as §6
[13] = Cytotoxicity against human SV-HUC1 cells assessed as survival rate after 72 hrs by MTT assay; format: cell-based; conditions: SV-HUC1 cells, read-out: Survival
Summary of the method: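 SV-HUC-1 cells grown in Ham's F-12K with 5% heat-inactivated fetal calf serum, 37 °C, 5% CO2. About 2×10^3 cells/well plated for 24 h, then a range of compound concentrations (DMSO stock diluted into medium; vehicle 0.1% DMSO) for 72 h. MTT added for 3 h at 37 °C; absorbance 570 nm.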

| Structure (SMILES) | GI50 (HOP-62) [µM] | LC50 (HOP-62) [µM] | TGI (HOP-62) [µM] | GI50 (KM12) [µM] | LC50 (concentration killing 50% of cells) (KM12) [µM] | TGI (KM12) [µM] | GI50 (SNB-75) [µM] | LC50 (concentration killing 50% of cells) (SNB-75) [µM] | TGI (SNB-75) [µM] | GI50 (DU-145 [1]) [µM] | LC50 (DU-145 [1]) [µM] | TGI (DU-145 [1]) [µM] | GI50 (UACC-257) [µM] | LC50 (UACC-257) [µM] | TGI (UACC-257) [µM] | GI50 (NCI-H226) [µM] | LC50 (concentration killing 50% of starting cells) (NCI-H226) [µM] | TGI (NCI-H226) [µM] | GI50 (A498) [µM] | LC50 (concentration killing 50% of cells) (A498) [µM] | also measured |
| --- | --- | --- | --- | --- | --- | --- | --- | --- | --- | --- | --- | --- | --- | --- | --- | --- | --- | --- | --- | --- | --- |
| O=C1c2ccccc2C(=O)c2c1cc(Sc1ccc(F)cc1F)c1nsnc21 | 1.82 | 6.01 | 3.3 | 9.91 | > 100 | 77.3 | 1.57 | 13.1 | 4.22 | 6.3 | 45 | 18.7 | 1.59 | 18 | 4.64 | 3.09 | 59.1 | 11.1 | 2.26 | > 100 | TGI (A498): 58.5 µM; GI50 (OVCAR-8): 1.58 µM; TGI (OVCAR-8): 3.63 µM; CC50 (OVCAR-8): 8.34 µM |
| O=C1c2ccccc2C(=O)c2c1cc(Sc1ccccc1Br)c1nsnc21 | 13.3 | > 50 | 30.4 | 41.9 | > 50 | > 50 | 14.9 | > 50 | > 50 | 21.5 | > 50 | > 50 | 8.56 | > 50 | 20.9 | 19.4 | > 50 | > 50 | 10.7 | > 50 | TGI (A498): > 50 µM; GI50 (OVCAR-8): 11.1 µM; TGI (OVCAR-8): > 50 µM; CC50 (OVCAR-8): > 50 µM |
| O=C1c2ccccc2C(=O)c2c1cc(SCc1ccccc1)c1nsnc21 | 10.7 | 30.4 | 13.6 | 19.5 | > 50 | > 50 | 8.26 | 31 | 16 | 10.2 | 38.8 | 19.9 | 9.05 | 35.4 | 17.1 | > 50 | > 50 | 35.2 | > 50 | > 50 | TGI (A498): > 50 µM; GI50 (OVCAR-8): 3.5 µM; TGI (OVCAR-8): 25.8 µM; CC50 (OVCAR-8): > 50 µM |
| O=C1c2ccccc2C(=O)c2c1cc(Sc1cccc(Cl)c1)c1nsnc21 | 1.85 | 8.81 | 4.04 | 12 | 65.7 | 28 | 1.99 | 23.7 | 6.23 | 2.27 | 14.3 | 5.09 | 1.52 | 6.54 | 3.15 | 2.39 | 57.5 | 6.06 | 13 | 6.54 | TGI (A498): 29.2 µM; GI50 (OVCAR-8): 0.59 µM; TGI (OVCAR-8): 2.26 µM; CC50 (OVCAR-8): 6.81 µM |
| CC(C)Sc1cc2c(c3nsnc13)C(=O)c1ccccc1C2=O | 2.1 | 24.2 | 6.53 | 3.19 | 41.1 | 11.3 | 0.52 | 23.9 | 3.95 | 1.45 | 26.4 | 6.64 | 0.57 | 4.47 | 1.88 | 1.83 | 14.6 | 4.64 | 0.56 | 23.6 | Activity (DU-145 [2]): Active; Activity (DU-145 [3]): Active; viability at 72 h [4]: 50%; viability at 72 h [5]: 60%; inhibition [6]: Active; Activity (DU-145 [7]): Active; Activity (DU-145 [8]): Active; Activity (DU-145 [9]): Active; Activity (DU-145 [10]): Active; Activity (DU-145 [11]): Active; inhibition [12]: Active; TGI (A498): 4.28 µM; GI50 (OVCAR-8): 0.49 µM; TGI (OVCAR-8): 2.37 µM; CC50 (OVCAR-8): 9.85 µM; viability at 72 h [13]: 80% |
